# hERG protect: hERG rescue from dofetilide block, primary screen, cell-based, CHO-hERG, FluxOR thallium flux, dofetilide IC70. 310,000 tested, 0.51% active. Voltage-gated inwardly rectifying potassium channel KCNH2 (Homo sapiens), Q12809. activation (rescue from dofetilide block), less the hit threshold, % at 10 µM. dofetilide IC70 present. AID 1511, 2009;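 active = activation above the mean of controls blocked by dofetilide plus 5 SD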;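 also: thallium influx through hERG after potassium depolarization seen as dye fluorescence rise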
# KCNK9 inh: KCNK9 potassium channel inhibitors, primary screen, HEK293 cells, thallium flux. FluxOR thallium flux fluorescence; active compounds read low. B-score at 10 µM. 310,000 tested, 1.2% active;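 active = ratio B-score over 3 SD below the library mean, with starting fluorescence within 5 SD of its mean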;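 also: negative B-score means less thallium flux so channel inhibition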
# KCNK3 block: human KCNK3 channel inhibitors, primary screen, CHO cells, FluxOR thallium flux, B-score. Potassium channel subfamily K member 3 (Homo sapiens), O14649. FluxOR fluorescence; active compounds read low. B-score at 10 µM. 340,000 tested, 0.84% active;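 active = B-score under library mean minus 4 SD, starting fluorescence ratio at most library mean plus 5 SD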;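 also: more negative B-score means stronger inhibition of thallium flux through KCNK3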
# Target sequence (O14649 whole entry, looked up): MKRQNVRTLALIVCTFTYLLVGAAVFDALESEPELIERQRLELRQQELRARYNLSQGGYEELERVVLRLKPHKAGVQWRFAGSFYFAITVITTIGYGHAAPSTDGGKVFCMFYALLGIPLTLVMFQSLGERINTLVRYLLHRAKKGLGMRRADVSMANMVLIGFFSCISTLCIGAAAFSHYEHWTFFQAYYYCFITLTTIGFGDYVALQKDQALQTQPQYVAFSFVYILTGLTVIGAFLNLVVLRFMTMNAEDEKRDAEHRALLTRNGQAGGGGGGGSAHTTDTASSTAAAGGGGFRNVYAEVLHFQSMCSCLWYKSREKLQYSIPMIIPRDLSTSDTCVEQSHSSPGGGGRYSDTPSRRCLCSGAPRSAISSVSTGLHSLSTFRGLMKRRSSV
# KCNQ1 act: potentiators or activators of KCNQ1 channel, primary screen, cell-based, thallium flux, high-throughput. Potassium voltage-gated channel subfamily KQT member 1 (Homo sapiens), P51787. CHO-K1 KCNQ1, thallium flux FluxOR fluorescence; active compounds read high. B-score at 10 µM. 310,000 tested, 0.35% active;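 active = fluorescence ratio B-score, a plate-corrected score, at least three library SD, with initial intensity B-score within 5 SD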
#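 Assay system: CHO-K1 cells stably expressing KCNQ1. Medium: assay buffer for compound exposure, DMSO matched across wells. Timing: 37 °C overnight plating, 90-min dark dye load, 20-min compound pretreatment. Signal: kinetic FluxOR fluorescence, 10 s baseline plus 110 s post-stimulus.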
# KCNQ1 block: inhibitors of human KCNQ1 channel, primary screen, cell-based, thallium flux, high-throughput. 310,000 tested, 1.3% active. CHO-K1 KCNQ1, FluxOR thallium flux fluorescence; active compounds read high. B-score at 10 µM;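 active = compounds whose thallium flux B-score, printed positive for inhibition, exceeds three library SD while starting fluorescence stays within three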;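 also: channel opened by potassium depolarization with thallium stimulus after 20 min compound exposure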
# KCNK3 confirm: retest of human KCNK3 channel inhibitors, confirmation, CHO cells, FluxOR thallium flux, triplicate; shares compounds with KCNK3 block; FluxOR fluorescence; 0% buffer, 100% carvedilol maximal block; ratio percent of control, % at 10 µM; 2,400 tested, 99% active; AID 651638, 2012;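 active = ratio percent of control, averaged over triplicates, above buffer control mean plus 5 SD, cut at about 64% in these data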;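 also: ratio is the fluorescence rise from min to max over baseline after thallium stimulus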
# KCNK3 noninduced: thallium flux inhibition in non-induced cells, primary screen, counter-screen for KCNK3 inhibitor project, cell-based, non-induced KCNK3 line, FluxOR thallium, triplicate; 2,400 tested, 40% active; thallium flux ratio (lower = more inhibition) at 10 µM; non-induced KCNK3 parental cells; active compounds read low; AID 651747, 2012; shares compounds with KCNK3 block;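 active = thallium flux ratio, averaged over three wells, more than 5 SD below the buffer control mean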;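 also: host cells are CHO cells without KCNK3 induction; ratio is peak minus trough fluorescence over baseline then normalized to buffer controls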
# Active calls of the source: *; i = inactive; x = no result given. An excerpt weighted towards active compounds, which were near 3.1% of everything screened.
SMILES,hERG protect,KCNK9 inh,KCNK3 block,KCNQ1 act,KCNQ1 block,KCNK3 confirm,KCNK3 noninduced
CC1CCN(C(CNS(=O)(=O)c2ccccc2)c2ccccc2)CC1 (stereo unspecified),x,x,-13*,x,x,61*,i
CCN1CCSc2ccc(C(=O)NCc3cc(Br)ccc3OC)cc21,-11,-7*,i,i,i,92*,i
COc1ccc(CC(=O)Nc2ccc(C)c(S(=O)(=O)N3CCCCCC3)c2)cc1,x,x,i,x,x,x,x
CCN(CC(=O)NCc1ccc(F)cc1)C(=O)/C=C/c1ccc(S(=O)(=O)N(CC)CC)cc1,-2,i,i,i,i,x,x
COc1ccc(OC)c(NC(=O)c2ccc(CSc3nnc(C)s3)cc2)c1,-10,i,-10*,i,i,103*,i
CCOc1ccc(-c2cccc(NC(=O)c3ccc(Br)o3)c2)nn1,-4,i,-12*,i,i,98*,i
CCOc1cc(/C=N/NC(=O)C(O)(c2ccccc2)c2ccccc2)ccc1OC(=O)c1ccco1,-14,i,-8.8*,i,i,83*,i
CCOC(=O)C1C(C(=O)OC)=C(C(=O)OC)c2ccccc2N1S(=O)(=O)C(F)(F)F (stereo unspecified),x,x,i,x,x,x,x
N#Cc1sc2nc(-c3cccs3)cc(-c3ccccc3)c2c1N,-4,i,i,i,i,x,x
CCCOC(=O)/C(=C\C=C\c1ccco1)NC(=O)c1ccccc1,-18,i,-10*,i,i,107*,0.15*
Cc1ccc(C)c(CN2CCNC2=O)c1,-8,i,i,i,i,x,x
NC1=NC2(CCCCC2)n2c(nc3ccccc32)N1,-8,i,i,i,i,x,x
Cc1ccc(CN2CCN(/N=C/c3ccc(Cl)c([N+](=O)[O-])c3)CC2)cc1,-1,i,-8.7*,i,i,121*,i
CCCCNc1oc(-c2cccs2)nc1S(=O)(=O)c1ccccc1,-10,i,-9.5*,i,i,127*,0.13*
COc1cccc(C(=O)Nc2ccc3[nH]ncc3c2)c1,-3,i,i,i,i,x,x
COCc1cc(C)nc(SCc2ccc(Cl)cc2)c1C#N,-6,i,-11*,i,i,96*,0.15*
COc1ccc(N2CSC3=C(C#N)C(c4cccc(OC)c4OC)CC(=O)N3C2)cc1 (stereo unspecified),-9,i,i,i,i,x,x
CCOC(=O)n1c(=O)n(Cc2ccccc2Cl)c2ccccc21,-6,i,i,i,i,x,x
Cc1ccc(OCC(=O)NNC(=O)c2ccccc2OCc2c(C)noc2C)cc1,-13,i,-8.7*,i,i,94*,i
CC[C@]1(C(=O)OC)[C@H]2C(=O)N(C)C(=O)[C@H]2[C@H]2CN=C(SCc3ccc(C#N)cc3)N21,x,x,i,x,x,x,x
Cc1ccc([N+](=O)[O-])cc1NC(=O)C1CCN(S(C)(=O)=O)CC1,-8,i,i,i,i,x,x
Nc1c(C(=O)Nc2nccs2)sc2nc(-c3cccs3)cc(C(F)(F)F)c12,1,i,i,i,i,x,x
CCc1ccc(NC(=O)NC2CCCCCCC2)cc1,-7,i,-9.4*,i,i,125*,0.12*
CCOC(=O)C1CCCN(C(=O)c2cc(-c3ccc(C)cc3)nc3ccccc23)C1 (stereo unspecified),-31,i,-9.7*,i,i,108*,i
COc1ccc(N2C(=O)C(C)C(Cc3ccc(C)cc3)C2=O)cc1 (stereo unspecified),-5,i,i,i,i,x,x
SMILES,hERG protect,KCNK9 inh,KCNK3 block,KCNQ1 act,KCNQ1 block,KCNK3 confirm,KCNK3 noninduced
COc1ccc(OC)c(-c2csc(NC(=O)c3ccc(F)cc3)n2)c1,-10,i,i,i,i,x,x
O=C(Cc1ccc(F)cc1)Nc1nc(-c2ccc(F)c(F)c2)cs1,-4,i,-11*,i,i,130*,i
CCN(c1ccccc1)S(=O)(=O)c1ccc(Oc2ccccc2)c(N)c1,x,x,i,x,x,x,x
COC(=O)C1=C(C)NC(=S)NC1c1ccc(-c2cc(Cl)ccc2Cl)o1 (stereo unspecified),-13,i,-8.9*,i,i,107*,i
CCOC(=O)c1ccc(NC(=O)CSCc2ccco2)cc1,-22,i,-9.2*,i,i,91*,i
O=C(O)CC(NC(=O)CC(c1ccccc1)c1ccccc1)c1cccc([N+](=O)[O-])c1 (stereo unspecified),-5,i,i,i,i,x,x
CCN(CCCNC(=O)CNC(=O)c1nn(-c2ccc(OC)cc2)c(=O)c2ccccc12)c1cccc(C)c1,-7,i,-12*,i,i,117*,i
CCOC(=O)C1=C(O)/C(=C/c2ccc(OCC(=O)O)c(OC)c2)SC1=Nc1ccc(OCC)cc1,2,i,i,i,i,x,x
O=C1C(=Cc2cccn2-c2ccccc2)C(=O)c2ccccc21,2,i,i,i,i,x,x
O=C(CSc1ccc(S(=O)(=O)N2CCOCC2)cn1)Nc1ccc(F)c(F)c1,x,x,i,x,x,x,x
COCCN(C(=O)COC(=O)/C=C/c1ccc2ccccc2n1)c1c(N)n(Cc2ccccc2)c(=O)[nH]c1=O,-10,i,-12*,i,i,55*,i
CCN(CC(=O)NC1CCS(=O)(=O)C1)S(=O)(=O)c1cc(C)ccc1C (stereo unspecified),-14,i,i,i,i,x,x
Oc1ccccc1Nc1nc(NCc2ccccc2)c2ccccc2n1,-15,i,-12*,i,i,137*,i
C=CCn1c(-c2ccccc2)cc(SC)c(C#N)c1=O,-2,i,-9.5*,i,i,84*,i
O=C(OC(C(=O)Nc1cc(Cl)cc(Cl)c1)c1ccccc1)C1=COCCO1 (stereo unspecified),-8,i,i,i,i,x,x
CC(C)Oc1cccc(C(=O)C2CCCN(C(=O)c3cncs3)C2)c1 (stereo unspecified),-7,i,i,i,i,x,x
CCc1cc(CNC(=O)c2cc(COc3ccc(C)nc3)on2)on1,-6,i,-9.4*,i,i,0,i
Nc1nnc(SCc2ccc([N+](=O)[O-])cc2)s1,-10,i,i,i,i,x,x
CCOc1cccc(OCCOc2ccccc2[N+](=O)[O-])c1,-2,-7.2*,-8.7*,i,i,110*,i
